Data reported in ChEMBL document CHEMBL1123530, “Adriamycin analogues. Preparation and biological evaluation of some thio ester analogues of adriamycin and N-(trifluoroacetyl)adriamycin 14-valerate” (J Med Chem, 1986).

How the values were obtained:
[1] = Time for esterases in unfractionated mouse serum to reduce the concentration due to thio ester deacylation; type: ADME
Outline: (§1)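 Drug incubated at 37 °C in pH 7.0 carbonate buffer containing 1% unfractionated mouse serum, pooled from 10 animals and stored at -70 °C. Loss of parent compound followed by HPLC; T1/2 is time for the initial concentration to fall by 50% through thio ester deacylation.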

[2] = test system: Mus musculus; assay: (§2) Compound was evaluated in vivo for antitumor activity utilizing the murine P388 leukemia system in B6D2F1 male mice.; type: functional
Outline: (§3)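 B6D2F1 male mice were inoculated ip on day 0 with 10⁶ P388 leukemia cells. Drug was given ip once daily on days 1–4, broadly following standard NCI protocols. Activity was read as percent increase in life span relative to untreated controls, reported at the highest nontoxic dose. The experiment was terminated on day 60.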

[3] = test system: P388; assay: as §2; type: functional, Mus musculus; outline: as §3
[4] = test system: Nucleic Acid; assay: (§4) Compound was tested in vitro for ability to bind with double helical calf thymus DNA was determined spectrophotometrically at 480 nmby spectral shift method and the value expressed as the ratio A/Ao; type: nucleic-acid assay; settings: Bos taurus
Outline: (§5)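 Calf thymus double-helical DNA in pH 7.0 Tris buffer, drug/DNA molar ratio 0.1. Absorbance at 480 nm measured for drug alone (A₀) and after mixing with DNA (A), reported as A/A₀ (spectral shift method).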

[5] = test system: CCRF-CEM; assay: In vitro growth-inhibition assay utilizing CCRF-CEM cells, a lymphoblastic leukemic line of human origin; type: functional; settings: read-out: ID50 (the source's name)
Outline: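 Human CCRF-CEM lymphoblastic leukemia cells in continuous suspension culture, exposed continuously to drug for 48 h. ID₅₀ is the concentration giving 50% reduction in growth versus untreated control cultures.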

[6] = Time for esterases in unfractionated mouse serum to reduce the concentration due to thio ester deacylation; 10 % hydrolysis at 60 mins; type: ADME; outline: as §1
[7] = test system: Mus musculus; assay: Compound was evaluated in vivo for antitumor activity utilizing the murine P388 leukemia system in B6D2F1 male mice; Curative; type: functional, organism-based
Outline: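 Murine P388 leukemia in B6D2F1 male mice; 10⁶ tumor cells inoculated ip on day 0; drug given ip once daily on days 1–4, largely per standard NCI protocols. Outcome is percent increase in life span versus untreated controls, at highest nontoxic dose; experiment ended day 60.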

[8] = T 1/2 value indicates the time required for the initial concentration of compound to be reduced by 50%,; type: ADME; outline: as §1
[9] = as §4; outline: as §5

| half-life [6] [min] | half-life [8] [min] | Ratio [9] | SMILES | half-life [1] [min] | ILS [2] [%] | Optimal dose [3] [mg/kg] | Ratio [4] | IC50 [5] [nM] | ILS [7] |
| --- | --- | --- | --- | --- | --- | --- | --- | --- | --- |
| > 60 | – | – | COc1cccc2c1C(=O)c1c(O)c3c(c(O)c1C2=O)C[C@@](O)(C(=O)CSC(=O)c1ccccc1)C[C@@H]3OC1CC(NC(=O)C(F)(F)F)C(O)C(C)O1 (stereo partly specified) | – | – | – | 0.98 | 3800 | – |
| – | 80 | 0.99 | CCC(=O)SCC(=O)[C@]1(O)Cc2c(O)c3c(c(O)c2[C@@H](OC2CC(NC(=O)C(F)(F)F)C(O)C(C)O2)C1)C(=O)c1c(OC)cccc1C3=O (stereo partly specified) | – | – | – | – | 2800 | – |

The next lines start with the compound.

| SMILES | half-life [6] [min] | half-life [8] [min] | Ratio [9] | half-life [1] [min] | ILS [2] [%] | Optimal dose [3] [mg/kg] | Ratio [4] | IC50 [5] [nM] | ILS [7] |
| --- | --- | --- | --- | --- | --- | --- | --- | --- | --- |
| CCCC(=O)SCC(=O)[C@]1(O)Cc2c(O)c3c(c(O)c2[C@@H](OC2CC(N)C(O)C(C)O2)C1)C(=O)c1c(OC)cccc1C3=O (stereo partly specified) | – | – | – | 10 | 90 | 10 | 0.63 | 560 | – |
| CCC(=O)SCC(=O)[C@]1(O)Cc2c(O)c3c(c(O)c2[C@@H](OC2CC(N)C(O)C(C)O2)C1)C(=O)c1c(OC)cccc1C3=O (stereo partly specified) | – | – | – | 5 | 80 | 20 | 0.61 | 720 | – |
| CCCCC(=O)SCC(=O)[C@]1(O)Cc2c(O)c3c(c(O)c2[C@@H](OC2CC(NC(=O)C(F)(F)F)C(O)C(C)O2)C1)C(=O)c1c(OC)cccc1C3=O (stereo partly specified) | – | – | – | 22 | – | – | – | > 5000 | – |
| COc1cccc2c1C(=O)c1c(O)c3c(c(O)c1C2=O)C[C@@](O)(C(=O)CSC(C)=O)C[C@@H]3OC1CC(N)C(O)C(C)O1 (stereo partly specified) | – | – | – | 6 | 220 | 25 | 0.61 | 900 | – |
| COc1cccc2c1C(=O)c1c(O)c3c(c(O)c1C2=O)C[C@@](O)(C(=O)CO)C[C@@H]3O[C@H]1C[C@H](N)[C@H](O)[C@H](C)O1 [DOXORUBICIN] | – | – | – | – | 157 | 3 | 0.96 | 60 | – |
| CCCCC(=O)OCC(=O)[C@]1(O)Cc2c(O)c3c(c(O)c2[C@@H](OC2CC(NC(=O)C(F)(F)F)C(O)C(C)O2)C1)C(=O)c1c(OC)cccc1C3=O (stereo partly specified) | – | – | – | 10 | – | 50 | 0.6 | 240 | Curative |
| COc1cccc2c1C(=O)c1c(O)c3c(c(O)c1C2=O)C[C@@](O)(C(=O)CSC(=O)c1ccccc1)C[C@@H]3OC1CC(N)C(O)C(C)O1 (stereo partly specified) | – | – | – | 8 | 140 | 10 | 0.65 | 2300 | – |
| COc1cccc2c1C(=O)c1c(O)c3c(c(O)c1C2=O)C[C@@](O)(C(=O)CSC(C)=O)C[C@@H]3OC1CC(NC(=O)C(F)(F)F)C(O)C(C)O1 (stereo partly specified) | – | – | – | 18 | – | – | – | > 5000 | – |
| CCCCC(=O)SCC(=O)[C@]1(O)Cc2c(O)c3c(c(O)c2[C@@H](OC2CC(N)C(O)C(C)O2)C1)C(=O)c1c(OC)cccc1C3=O (stereo partly specified) | – | – | – | 8 | 130 | 10 | 0.65 | 450 | – |
| CCCC(=O)SCC(=O)[C@]1(O)Cc2c(O)c3c(c(O)c2[C@@H](OC2CC(NC(=O)C(F)(F)F)C(O)C(C)O2)C1)C(=O)c1c(OC)cccc1C3=O (stereo partly specified) | – | – | – | 42 | – | – | – | > 5000 | – |
